RAM inhibit: inhibitors of the yeast RAM network, primary screen, dse1pr::URA3 reporter, 5-FOA selection; S. cerevisiae dse1pr::URA3 reporter, 5-FOA growth OD615, 2 d; analog-sensitive cbk1-as2 kinase mutant strain; inhibition, % at 50 µM; 190,000 tested, 1.8% active; AID 868, 2007;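 active means inhibition above a set limit, 3 SD over mean compound inhibition, cut at about 8.4% in these data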;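 further: inhibition rescues growth on 5-FOA so higher OD means more RAM inhibition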
Yeast lifespan up: compounds extending yeast replicative lifespan, primary screen, S. cerevisiae, OD615 | S. cerevisiae growth with nicotinamide; deaD strain in restrictive glucose medium | inhibition of the nicotinamide effect, % at 10 µM | 130,000 tested, 0.68% active | AID 775, 2007;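 active means inhibition above a set limit, placed 3 SD over the median of all compounds, cut at about 26% in these data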
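Buffer or medium: CSMM-D glucose medium, restrictive; test system: modified budding yeast, DeaD strain; compound: single dose 10 µM compound, 0.25% DMSO; schedule: culture preincubation 4 h, compound exposure 48 h, both 30 °C; detection: optical density (absorbance) at 615 nm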
Yeast growth inh: growth inhibitors of yeast BB579 in restrictive medium, primary screen, yeast lifespan-shortening project, S. cerevisiae; OD615, 48 h; inhibition, % at 10 µM; 140,000 tested, 0.51% active; AID 804, 2007;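 active means inhibition above a set limit, 3 SD over the mean compound inhibition, cut at about 44% in these data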
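Material: Saccharomyces cerevisiae DeaD strain BB579, replicative lifespan model yeast; buffer or medium: CSMM-D restrictive synthetic medium containing dextrose (glucose); compound: 10 µM single dose, DMSO 0.25%; timing: 48 h compound exposure at 30 °C after 4 h preincubation; signal: turbidity as optical density at 615 nm; benchmarks: positive control amphotericin B 10 µg/mL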
A number is an active result; – = inactive; · = no result given. Only some compounds are listed: those with a hit (about 2.6% of all), similar ones and a draw of the others.

SMILES	RAM inhibit	Yeast lifespan up	Yeast growth inh
COc1cc(S(=O)(=O)N(Cc2cccs2)CC2CCCO2)ccc1-n1cnnn1 (stereo unspecified)	–	–	–
CCOC(=O)c1sc(NC(=O)CSc2nnc(Cc3ccccc3)o2)c(C(=O)OCC)c1C	8.9	–	–
c1ccc(CSc2nnc3ccc(-c4ccco4)nn23)nc1	–	·	·
COc1ccc(-c2cnn3c(N)c(S(=O)(=O)C(C)(C)C)cnc23)cc1	–	30.0	–
Cc1ccccc1C(=O)Oc1ccc(Br)cc1C(=S)N1CCCC1	9.8	–	–
CC(=O)c1c(C)oc2ccc(N(C(C)=O)S(=O)(=O)c3ccc(Cl)c([N+](=O)[O-])c3)cc12	–	–	–
CCCn1c(=O)c(C(=O)OCC)c(O)c2cc(Br)ccc21	9.8	·	·
COc1ccc(NS(=O)(=O)c2ccc(OCC(=O)N3CCOCC3)cc2)cc1	–	–	–
O=C(COc1ccc(Br)cc1)NCc1ccccn1	–	–	–
O=C(COc1c(F)c(F)c(C(F)(F)F)c(F)c1F)Nc1ccc(N2CCOCC2)c(Cl)c1	–	–	–
COc1ccc2c(c1)[nH]c1c(Cl)ncnc12	–	–	61
Cc1ccc(C)c(SCC(=O)NC(=O)NCc2ccccc2)c1	11	–	–
C/C(CC(=O)Nc1ccc(Cl)cc1)=N\NC(=O)C(=O)N1CCCCC1	–	·	·
CC1C2NC(=O)N(Cc3ccccc3)C1(C)Oc1ccccc12 (stereo unspecified)	–	·	·
Cc1ccc(-n2c(C)cc(C(=O)COC(=O)c3ccc[nH]c3=O)c2C)cc1C	–	–	99
CC1=NNC(=O)/C1=C\c1cn(-c2ccccc2)nc1-c1ccc(F)cc1	–	·	·
CCCn1c(C)cc(C(=O)CSc2nc3ccccc3c(=O)n2Cc2ccco2)c1C	9.3	–	–
COc1ccc(NC(=O)C(C)N2C(=O)c3ccccc3C2=O)cc1S(=O)(=O)N1CCOCC1 (stereo unspecified)	–	·	·
CCOc1ccc(-c2nc(C#N)c(NCc3ccc4c(c3)OCO4)o2)cc1	11	–	–
O=C(C(=O)N1CCN(c2cccc(Cl)c2)CC1)c1c[nH]c2ccccc12	–	·	·
CCN(CC)C(=O)c1[nH]cnc1C(=O)N[C@@H](C)C(=O)OC(C)(C)C	–	·	·
Cc1cccc(C)c1OCCn1nc(C(=O)O)c2ccccc2c1=O	10	–	–
Cc1nc(N/C(N)=N/S(=O)(=O)c2ccc([N+](=O)[O-])cc2)nc2ccccc12	–	–	–
O=C(CCS(=O)(=O)c1cccs1)N1CCN(c2ccc(F)cc2)CC1	–	–	–
O=C(Nc1ccc(C(=O)OC[C@@H]2CCCN3CCCC[C@H]23)cc1)c1cccc(Br)c1	–	–	–
SMILES	RAM inhibit	Yeast lifespan up	Yeast growth inh
Cc1cc(Nc2ccc(Br)c(C)c2)n2nc(C)nc2n1	–	–	–
Cc1nc2ccc(NC(=S)NCc3ccccc3)cc2nc1C	–	·	·
CC1CCCN(S(=O)(=O)c2ccc(C(=O)Nc3ccccc3-c3nc4ccccc4[nH]3)cc2)C1 (stereo unspecified)	9.8	–	–
CCOc1ccc(N2C(=O)c3ccc(C(=O)OCc4c(C)noc4C)cc3C2=O)cc1	–	–	–
O=C(O)CN=C(NS(=O)(=O)c1ccccc1)c1ccccc1	–	–	–
CC(=O)Nc1ccc(NC(=O)CSc2nnc(-c3ccccc3)n2Cc2ccc3c(c2)OCO3)cc1	8.6	–	–
O=C(O)/C(=C\c1ccccc1Cl)c1ccc(S(=O)(=O)N2CCCCC2)s1	–	–	–
CCOc1ccc(/C=N/NC(=O)c2c(-c3ccccc3)noc2C)cc1	10.9	–	–
COP(=O)(CC(=O)c1ccccc1)CC(=O)c1ccccc1	–	·	·
COc1ccc(C2=NC(c3ccccc3)CO2)cc1 (stereo unspecified)	–	–	–
CN(NC(=O)c1ccccc1)C1=NS(=O)(=O)c2ccccc21	–	·	·
COc1ccccc1Nc1nc(N)nc(CN2CC(C)CC(C)C2)n1 (stereo unspecified)	–	·	·
CN1CCN(C(=S)Nc2cc(S(=O)(=O)N3CCOCC3)ccc2Cl)CC1	–	·	·
CCC1CCCCN1C(=S)Nc1ccc(OC(F)F)cc1 (stereo unspecified)	–	–	–
CC1(C)Cc2ccccc2-c2nnc(SCC(=O)Nc3ccc4c(c3)OCO4)n21	–	81	–
O=C(CSCc1c(F)cccc1Cl)NCc1cccnc1	–	–	–
CC(C(=O)NCCC1=CCCCC1)c1ccc([N+](=O)[O-])cc1 (stereo unspecified)	–	·	·
CCN(CC)C(=O)c1ccc(S(=O)(=O)NCc2cccnc2)cc1	–	–	–
C/C(=N\Nc1nc2c(s1)CCCC2)c1ccccc1	–	–	62.9
O=C(Nc1ncn[nH]1)c1ccc(S(=O)(=O)N2CCOCC2)cc1	–	·	·
CCCn1c(SCC(=O)Nc2cc(S(=O)(=O)N(C)C)ccc2OC)n[nH]c1=O	–	·	·
O=C(Nc1ncc2c(n1)-c1ccccc1OC2)c1ccc(F)cc1	–	·	·
COc1ccc(CN2C(=O)CC(C(=O)NCCc3ccc(S(N)(=O)=O)cc3)SC2=Nc2ccccc2)cc1 (stereo unspecified)	–	·	·
COC(=O)c1ccc(CN2CCCC(CCC(=O)NCc3ccc(C)o3)C2)cc1 (stereo unspecified)	–	·	·
O=C(C/C=N/OCc1ccc(Cl)cc1)c1cnc(-c2ccccc2)s1	11.2	–	–

Screening data from PubChem BioAssay.
